From ChEMBL document CHEMBL1255327, “Carbapenem-resistant Acinetobacter baumannii isolates from Tunisia producing the OXA-58-like carbapenem-hydrolyzing oxacillinase OXA-97” (2008)
Converted amounts (≈) assume the structure as drawn.

Assays:
Acinetobacter baumannii [1] = experiment: Activity of Acinetobacter baumannii phenotype 1 beta-lactamase assessed per mg of protein at 100 uM
How it was run: (§1)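 Crude extracts made by sonication from A. baumannii clinical isolates and from E. coli TOP10 recombinants expressing OXA-97 or OXA-58. Specific activity measured against imipenem, meropenem, cephalothin, ceftazidime, oxacillin and benzylpenicillin, each at 100 μM final. Values are means of three independent experiments; standard deviations within 10% of means.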

Acinetobacter baumannii [2] = experiment: Activity of Acinetobacter baumannii phenotype 2 beta-lactamase assessed per mg of protein at 100 uM; how it was run: as §1
Acinetobacter baumannii [3] = experiment: Activity of Acinetobacter baumannii MAD beta-lactamase assessed per mg of protein at 100 uM; how it was run: as §1
Escherichia coli [4] = experiment: Activity of Escherichia coli TOP10 beta-lactamase OXA-58 assessed per mg of protein at 100 uM; how it was run: as §1
Escherichia coli [5] = experiment: Activity of Escherichia coli TOP10 beta-lactamase OXA-97 assessed as specific activity per mg of protein at 100 uM; how it was run: as §1
Acinetobacter baumannii [6] = experiment: Antibacterial activity against Acinetobacter baumannii phenotype 1 […]; assay type: functional
How it was run: (§2)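 Disk diffusion on Mueller-Hinton agar plates with β-lactam and non-β-lactam antibiotic disks, interpreted per CLSI guidelines.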

Acinetobacter baumannii [7] = experiment: Antibacterial activity against Acinetobacter baumannii phenotype 2 […]; assay type: functional; how it was run: as §2
Acinetobacter baumannii [8] = experiment: Antibacterial activity against Acinetobacter baumannii MAD […]; assay type: functional
Escherichia coli [9] = experiment: Antibacterial activity against Escherichia coli TOP10 harboring pOXA-58; assay type: functional
Escherichia coli [10] = experiment: Antibacterial activity against Escherichia coli TOP10 harboring pOXA-97; assay type: functional
Acinetobacter baumannii [11] = experiment: Antibacterial activity against Acinetobacter baumannii CIP7010 by disk diffusion method; assay type: functional; how it was run: as §2
Acinetobacter baumannii [12] = experiment: Antibacterial activity against Acinetobacter baumannii CIP7010 harboring pOXA-97 by disk diffusion method; assay type: functional
How it was run: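 Disk diffusion on Mueller-Hinton agar with β-lactam and non-β-lactam disks, per CLSI guidelines. The strain is an electroporation transformant of recipient CIP7010, with clinical isolates A1 and A2 as plasmid donors, selected on Trypticase soy agar containing 50 μg/ml ticarcillin.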

[13] = Antibacterial activity against Escherichia coli DH10B; assay type: functional, Escherichia coli str. K-12 substr. DH10B
[14] = Antibacterial activity against Escherichia coli DH10B harboring pOXA-97; assay type: functional, Escherichia coli str. K-12 substr. DH10B
Acinetobacter baumannii [15] = experiment: Antibacterial activity against Acinetobacter baumannii phenotype 1 […] in presence of 4 ug/ml clavulanic acid; assay type: functional
Acinetobacter baumannii [16] = experiment: Antibacterial activity against Acinetobacter baumannii phenotype 2 […] in presence of 4 ug/ml clavulanic acid; assay type: functional
Acinetobacter baumannii [17] = experiment: Antibacterial activity against Acinetobacter baumannii MAD […] in presence of 4 ug/ml clavulanic acid; assay type: functional
Escherichia coli [18] = experiment: Antibacterial activity against Escherichia coli TOP10 harboring pOXA-58 in presence of 4 ug/ml clavulanic acid; assay type: functional
Escherichia coli [19] = experiment: Antibacterial activity against Escherichia coli TOP10 harboring pOXA-97 in presence of 4 ug/ml clavulanic acid; assay type: functional
Acinetobacter baumannii [20] = experiment: Antibacterial activity against Acinetobacter baumannii CIP7010 by disk diffusion method in presence of 4 ug/ml clavulanic acid; assay type: functional
Escherichia coli [21] = experiment: Antibacterial activity against Escherichia coli DH10B in presence of 4 ug/ml clavulanic acid; assay type: functional; conditions: K-12 DH10B
[22] = Antibacterial activity against Escherichia coli DH10B harboring pOXA-97 in presence of 4 ug/ml clavulanic acid; assay type: functional, Escherichia coli str. K-12 substr. DH10B

Structure (SMILES)	Activity (Acinetobacter baumannii [1])	Activity (Acinetobacter baumannii [3])	Activity (Escherichia coli [4])	Activity (Escherichia coli [5])	MIC (Acinetobacter baumannii [6])	MIC (Acinetobacter baumannii [7])	MIC (Acinetobacter baumannii [8])	MIC (Escherichia coli [9])	MIC (Escherichia coli [10])	MIC (Acinetobacter baumannii [11])	MIC (Acinetobacter baumannii [12])	MIC [13]	MIC [14]	also measured
CC1(C)S[C@@H]2[C@H](NC(=O)Cc3ccccc3)C(=O)N2[C@H]1C(=O)O	220 mU/mg	170 mU/mg	150 mU/mg	220 mU/mg										Activity (Acinetobacter baumannii [2]): 210 mU/mg
CC(C)(O/N=C(\C(=O)N[C@@H]1C(=O)N2C(C(=O)[O-])=C(C[n+]3ccccc3)CS[C@H]12)c1csc(N)n1)C(=O)O [CEFTAZIDIME]	1 mU/mg	2 mU/mg	1.5 mU/mg	0.5 mU/mg	> 512 µg/mL	> 512 µg/mL	128 µg/mL (≈ 234 µM)	0.06 µg/mL (≈ 0.11 µM)	0.06 µg/mL (≈ 0.11 µM)	2 µg/mL (≈ 3.66 µM)	2 µg/mL (≈ 3.66 µM)	0.06 µg/mL (≈ 0.11 µM)	0.12 µg/mL (≈ 0.22 µM)	
Cc1onc(-c2ccccc2)c1C(=O)N[C@@H]1C(=O)N2[C@@H]1SC(C)(C)[C@@H]2C(=O)O	230 mU/mg	230 mU/mg	210 mU/mg	220 mU/mg										
C[C@@H](O)[C@H]1C(=O)N2C(C(=O)O)=C(S[C@@H]3CN[C@H](C(=O)N(C)C)C3)[C@H](C)[C@H]12 [MEROPENEM]	1.7 mU/mg	1.5 mU/mg	1 mU/mg	1 mU/mg	16 µg/mL (≈ 41.7 µM)	16 µg/mL (≈ 41.7 µM)	> 64 µg/mL	0.12 µg/mL (≈ 0.313 µM)	0.12 µg/mL (≈ 0.313 µM)	0.25 µg/mL (≈ 0.652 µM)	2 µg/mL (≈ 5.22 µM)	0.06 µg/mL (≈ 0.156 µM)	0.5 µg/mL (≈ 1.3 µM)	
CO/N=C(\C(=O)N[C@@H]1C(=O)N2C(C(=O)[O-])=C(C[N+]3(C)CCCC3)CS[C@H]12)c1csc(N)n1 [CEFEPIME]					64 µg/mL (≈ 133 µM)	256 µg/mL (≈ 533 µM)	256 µg/mL (≈ 533 µM)	0.06 µg/mL (≈ 0.125 µM)	0.06 µg/mL (≈ 0.125 µM)	1 µg/mL (≈ 2.08 µM)	1 µg/mL (≈ 2.08 µM)	0.06 µg/mL (≈ 0.125 µM)	0.12 µg/mL (≈ 0.25 µM)	
CC1(C)S[C@@H]2[C@H](NC(=O)[C@H](C(=O)O)c3ccsc3)C(=O)N2[C@H]1C(=O)O [TICARCILLIN]					> 512 µg/mL	64 µg/mL (≈ 166 µM)	> 512 µg/mL	> 512 µg/mL	> 512 µg/mL	4 µg/mL (≈ 10.4 µM)	> 512 µg/mL	4 µg/mL (≈ 10.4 µM)	> 512 µg/mL	
C[C@@H](O)[C@H]1C(=O)N2C(C(=O)O)=C(SCCNC=N)C[C@H]12 [IMIPENEM ANHYDROUS]	5.2 mU/mg	4.5 mU/mg	3 mU/mg	4 mU/mg	32 µg/mL (≈ 107 µM)	16 µg/mL (≈ 53.4 µM)	32 µg/mL (≈ 107 µM)	2 µg/mL (≈ 6.68 µM)	2 µg/mL (≈ 6.68 µM)	0.25 µg/mL (≈ 0.835 µM)	2 µg/mL (≈ 6.68 µM)	0.06 µg/mL (≈ 0.2 µM)	1 µg/mL (≈ 3.34 µM)	
CC1(C)S[C@@H]2[C@H](NC(=O)[C@H](N)c3ccccc3)C(=O)N2[C@H]1C(=O)O [AMPICILLIN]					> 512 µg/mL	> 512 µg/mL	> 512 µg/mL	> 512 µg/mL	> 512 µg/mL	> 512 µg/mL		4 µg/mL (≈ 11.4 µM)	> 512 µg/mL	MIC (Acinetobacter baumannii [15]): > 512 µg/mL; MIC (Acinetobacter baumannii [16]): > 512 µg/mL; MIC (Acinetobacter baumannii [17]): > 512 µg/mL; MIC (Escherichia coli [18]): 128 µg/mL; MIC (Escherichia coli [19]): 128 µg/mL; MIC (Acinetobacter baumannii [20]): 512 µg/mL; MIC (Escherichia coli [21]): 4 µg/mL; MIC [22]: 128 µg/mL
C[C@H]1[C@H](NC(=O)/C(=N\OC(C)(C)C(=O)O)c2csc(N)n2)C(=O)N1S(=O)(=O)O [AZTREONAM]					128 µg/mL (≈ 294 µM)	128 µg/mL (≈ 294 µM)	32 µg/mL (≈ 73.5 µM)	0.06 µg/mL (≈ 0.138 µM)	0.12 µg/mL (≈ 0.276 µM)	64 µg/mL (≈ 147 µM)	64 µg/mL (≈ 147 µM)	0.12 µg/mL (≈ 0.276 µM)	0.06 µg/mL (≈ 0.138 µM)	
CC(=O)OCC1=C(C(=O)O)N2C(=O)[C@@H](NC(=O)Cc3cccs3)[C@H]2SC1	20 mU/mg	15 mU/mg	15 mU/mg	20 mU/mg										Activity (Acinetobacter baumannii [2]): 10 mU/mg
